A word on the EC50: it is the concentration that produces a half-maximal response. Usually IC50 stands for the concentration needed to halve the response being measured. High values mean a need for much substance, low ones inhibition by little substance. By inhibition is commonly meant the percentage by which the read-out fell short of the control. A higher inhibition goes with a strong effect.

The source made the active and inactive calls. No cut-off for these calls is given here. Where only a bound is given, the exact number is not on record here.

For series [1], the system named is Xenopus laevis. The series can be described thus: Anesthetic effect on Xenopus laevis tadpole assessed as loss of swimming reflex. It counts as functional, organism-based. The method, boiled down:
(§1)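 Xenopus laevis tadpoles, N = 10 or more per concentration, at five or more concentrations from 0.01 μM to 30 μM. Loss of righting reflex (LRR) and loss of swimming reflex (LSR) were scored. EC50 and nHill were taken from concentration–response curves. Recovery was checked after an overnight period. Mean ± SEM.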

Series [2] deals with Oocyte. In words: Modulation of rat alpha1beta2gamma2L GABAA receptor expressed in Xenopus laevis oocytes assessed as potentiation of GABA-induced chloride currents at 0.1 uM by electrophysiology assay relative to control. It counts as cell-based.
A short description of series [3]: Displacement of [35S]TBPS from GABAA receptor picrotoxin binding site in rat brain membranes. The class given is cell membranes. (In general: Displacement assays read how much labelled ligand stays bound in the presence of the test substance.)
Series [4] relates to Oocyte. In words: Modulation of rat alpha1beta2gamma2L GABAA receptor expressed in Xenopus laevis oocytes assessed as potentiation of GABA-induced chloride currents at 0.5 uM by electrophysiology assay relative to control. The class given is cell-based.
Series [5] concerns Oocyte. In words: Modulation of rat alpha1beta2gamma2L GABAA receptor expressed in Xenopus laevis oocytes assessed as potentiation of GABA-induced chloride currents at 1 uM by electrophysiology assay relative to control. The class given is cell-based.
In series [6] the test system is Xenopus laevis. The series can be described thus: Anesthetic effect on Xenopus laevis tadpole assessed as loss of righting reflex. The class given is functional, organism-based. The method, boiled down: as §1
For series [7], the system named is Oocyte. The series can be described thus: Modulation of GABAA receptor alpha1(Q241L)beta2gamma2L mutant expressed in Xenopus laevis oocytes assessed as potentiation of GABA-induced chloride currents at 0.5 uM by electrophysiology assay. The class given is cell-based. The method, boiled down: (§2)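 Oocytes were coinjected with α1(Q241L) cRNA plus wild-type β2 and γ2L cRNA. Recording was by two-electrode voltage clamp at −70 mV, 2–5 days after injection. Responses to a sequence of compound applications were normalised, 4 oocytes per receptor type.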

Series [8] deals with Oocyte. In words: Modulation of rat alpha1beta2gamma2L GABAA receptor expressed in Xenopus laevis oocytes assessed as potentiation of GABA-induced chloride currents at 10 uM by electrophysiology assay relative to control. It counts as cell-based.
For series [9], the system named is Oocyte. In words: Modulation of rat alpha1beta2gamma2L GABAA receptor expressed in Xenopus laevis oocytes assessed as […] at 10 uM by electrophysiology assay relative to GABA. The class given is cell-based. The method, boiled down: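 Rat α1β2γ2L receptors in Xenopus oocytes, two-electrode voltage clamp at −70 mV. Current gated directly by 10 μM compound without GABA, expressed as the ratio to the current from 2 μM GABA. At least four oocytes. Mean ± SEM.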

For another series, the species on record is Rattus norvegicus. The series can be described thus: Displacement of [35S]TBPS from GABAA receptor picrotoxin binding site in rat brain membranes at 10 uM. The class given is cell membranes.
Series [10] relates to Xenopus laevis. The series can be described thus: Anesthetic effect on Xenopus laevis tadpole assessed as loss of swimming reflex at 10 uM. It counts as functional, organism-based. An outline of the steps:
(§3)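 Tadpoles, 10 per group, exposed at 10 μM. Each animal was scored for swimming reflex, and for death without overnight recovery from loss of swimming reflex. Results are given as the number of animals out of 10.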

For series [11], the species on record is Xenopus laevis. The series can be described thus: Toxicity in Xenopus laevis tadpole assessed as mortality at 10 uM. The class given is organism-based. The note with it: in vivo. An outline of the steps: as §3
In series [12] the test system is Oocyte. In words: Modulation of GABAA receptor alpha1(Q241L)beta2gamma2L mutant expressed in Xenopus laevis oocytes assessed as potentiation of GABA-induced chloride currents at 1 uM by electrophysiology assay. It counts as cell-based. The method, boiled down:
as §2

As for `C[C@@]12CC[C@H](O)C[C@H]1C[C@@H](OCc1ccccc1)[C@@H]1[C@@H]2CC[C@]2(C)[C@H]1CC[C@]21CO1`, the figures for the EC50 in the series with Xenopus laevis [1] and in the series with Xenopus laevis [6] were 550 nM and 310 nM, respectively. For the same molecule, the Ratio with Oocyte [2] is 3.47; with Oocyte [5], 20.3; in the series on Oocyte [8] it was 32.4; in the series on Oocyte [9], 0.22. Also, in series [3], the IC50 stood at 52 nM. Moreover, the result in the series on Oocyte [4] and with Oocyte [7] was inactive.
With `C[C@]12CC[C@@H](O)C[C@@H]1C[C@H](OCc1ccccc1)[C@@H]1[C@@H]2CC[C@]2(C)C(=O)CC[C@@H]12`, the Ratio in the series with Oocyte [2] was 0.97; with Oocyte [5], 0.9; with Oocyte [8] it was 0.76; with Oocyte [9], 0. In [3], this molecule returned an IC50 of more than 10000 nM. In the series listed under Rattus norvegicus, this molecule had an inhibition of 35%. The outcome in the series with Xenopus laevis [10] was inactive. Besides, the EC50 in the series with Xenopus laevis [6] is more than 10000 nM.
Turning to `C[C@]12CC[C@@H](O)C[C@@H]1CC[C@@H]1[C@@H]2[C@@H](OCc2ccccc2)C[C@@]2(C)[C@H]1CC[C@@]21CO1`, the EC50 with Xenopus laevis [1] was 270 nM; in the series with Xenopus laevis [6], 70 nM. The Ratio with Oocyte [2] was 2.99; in the series with Oocyte [5], 21.2; with Oocyte [8], 31.1; with Oocyte [9], 0.42. In series [3], this molecule returned an IC50 of 15 nM. Besides, the outcome in the series with Oocyte [4] and with Oocyte [7] was inactive.
With `C[C@@]12CC[C@H](O)C[C@H]1CCC1C2CC[C@]2(C)C1CC[C@]21CO1` (single isomer, unassigned), the Ratio in the series with Oocyte [2] amounted to 2.62; with Oocyte [5], 15.9; with Oocyte [8], 26.3; with Oocyte [9], 0.1. Also, the IC50 in series [3] was found to be 467 nM.
With `C[C@]12CC[C@@H](O)C[C@@H]1C[C@H](OCc1ccccc1)[C@@H]1[C@@H]2CC[C@@]2(C)[C@H]1CC[C@@]21CO1`, the EC50 with Xenopus laevis [1] was determined as 7940 nM; with Xenopus laevis [6], 3220 nM. The Ratio in the series with Oocyte [2] came out at 0.83; in the series with Oocyte [5], 0.88; in the series with Oocyte [8], 0.77; with Oocyte [9], 0.09. In [3], this molecule came in with an IC50 of 6750 nM.
Take `CC(=O)[C@H]1CC[C@H]2[C@@H]3CC[C@H]4C[C@H](O)CC[C@]4(C)[C@H]3CC[C@]12C` [BREXANOLONE]: the Ratio worked out at 1.26 in the series with Oocyte [2], 3.89 in the series with Oocyte [5], 9.65 with Oocyte [8] and 0.37 with Oocyte [9]. Further, in [3], the IC50 came out at 74 nM. Besides, the result in the series with Oocyte [4] and with Oocyte [7] was inactive.
Turning to `C[C@]12CC[C@@H](O)C[C@@H]1CC[C@@H]1[C@@H]2[C@@H](OCc2ccccc2)C[C@]2(C)C(=O)CC[C@@H]12`, the EC50 in the series with Xenopus laevis [1] was determined as 870 nM; with Xenopus laevis [6], 200 nM. Besides, the Ratio with Oocyte [2] was 1.08; in the series with Oocyte [5], 2.96; in the series on Oocyte [8], 24.4; in the series with Oocyte [9] it was 0.2. This molecule also displayed an IC50 in series [3] of 285 nM. Besides, the Activity result in the series filed under Xenopus laevis [11] was “Toxic”. Besides, the result with Oocyte [12] was inactive.
Take `C[C@@]12CC[C@H](O)C[C@H]1CC[C@@H]1[C@@H]2[C@H](OCc2ccccc2)C[C@]2(C)[C@H]1CC[C@]21CO1`: the EC50 came to 2740 nM in the series on Xenopus laevis [1] and 2640 nM in the series with Xenopus laevis [6]. The Ratio in the series with Oocyte [2] amounted to 1.01; with Oocyte [5] it was 1.3; in the series on Oocyte [8] it was 3.21; with Oocyte [9] it was 0.05. Besides, the IC50 in series [3] stood at 2050 nM.
Regarding `C[C@@]12CCC3C(CC[C@@H]4C[C@@H](O)CC[C@@]34C)C1CCC2=O` (single isomer, unassigned), the Ratio with Oocyte [2] amounted to 1.27; in the series with Oocyte [5], 3.66; with Oocyte [8] it was 18.9; with Oocyte [9], 0.03. In series [3], this molecule showed an IC50 of 311 nM.
For `C[C@]12CC[C@@H](O)C[C@@H]1CC[C@@H]1[C@@H]2CC[C@]2(C)C(=O)CC[C@@H]12` [ANDROSTERONE], the Ratio is 0.97 in the series on Oocyte [2], 1.41 in the series with Oocyte [5], 5.44 in the series with Oocyte [8] and 0.02 in the series with Oocyte [9]. In [3], this molecule had an IC50 of 410 nM. Besides, the result in the series on Xenopus laevis [10] was inactive.
Regarding `C[C@]12CC[C@@H](O)C[C@@H]1CC[C@@H]1[C@@H]2CC[C@@]2(C)[C@H]1CC[C@@]21CO1`, the Ratio with Oocyte [2] is 3.11; in the series with Oocyte [5], 21.9; in the series on Oocyte [8], 33.7; in the series on Oocyte [9], 0.22. The molecule also returned an IC50 in series [3] of 105 nM.
`C[C@@]12CC[C@H](O)C[C@H]1C[C@@H](OCc1ccccc1)[C@@H]1[C@@H]2CC[C@@]2(C)C(=O)CC[C@@H]12`: the EC50 in the series with Xenopus laevis [1] turned out to be 2930 nM; with Xenopus laevis [6] it was 1210 nM. The Ratio in the series with Oocyte [2] is 1.25; in the series with Oocyte [5] it was 5.74; with Oocyte [8] it was 25.2; with Oocyte [9] it was 0.11. Also, the IC50 in series [3] was 168 nM. The result in the series on Oocyte [12] was inactive.
As for `C[C@@]12CC[C@H](O)C[C@H]1CC[C@@H]1[C@@H]2[C@H](OCc2ccccc2)C[C@@]2(C)C(=O)CC[C@@H]12`, the EC50 with Xenopus laevis [1] turned out to be 3450 nM; in the series on Xenopus laevis [6] it was 1960 nM. For the same molecule, the Ratio in the series with Oocyte [2] worked out at 0.89; with Oocyte [5] it was 0.85; in the series with Oocyte [8], 0.6; in the series on Oocyte [9] it was 0. In series [3], this molecule had an IC50 of more than 10000 nM. Moreover, the Activity entry in the series listed under Xenopus laevis [11] is “Toxic”.

The values above are taken from ChEMBL document CHEMBL2021778, “Neurosteroid analogues. 17. Inverted binding orientations of androsterone enantiomers at the steroid potentiation site on γ-aminobutyric acid type A receptors” (J Med Chem, 2012).
